Results on four compounds are retold here after PMC11926516 (Small Methods, 2024).

Read-outs that look alike come from different tables or passages of the source.

One data set relates to HUVEC monolayers. In kind it is cell-based, human. The conditions noted are these: 0.1 h after MDS stimulation (1 mA/cm^2 for 7 min).
Data set [1] deals with major organs (heart, lung, liver, kidney, spleen). The class given is in vivo, rats. The method, boiled down:
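Major organs (heart, lung, liver, kidney, spleen) were taken at the end of the treatment experiment. They were photographed and weighed (n = 3, one-way ANOVA), then paraffin-embedded, serially sectioned and H&E-stained.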

For data set [2], the system named is OVX OP rat models. The data set can be described thus: Plasma bone turnover markers PINP and CTX-I by Elisa in OVX rats. In kind it is in vivo, Sprague–Dawley rats. Particulars: n = 5.
Data set [3] relates to OVX OP rat models. The data set can be described thus: Histology of distal femurs. In kind it is in vivo, Sprague–Dawley rats. In outline:
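Female Sprague–Dawley rats, 12 weeks old, under pentobarbital anaesthesia. Bilateral ovariectomy via dorsal midline incision; sham rats had matching adipose tissue removed. Rats received PBS or PTH by different delivery methods for 4 weeks. Distal femurs were decalcified 3 weeks, paraffin-embedded and serially sectioned. Stains: H&E, Masson, TRAP kit, and IHC for Col1 (1:100), Ocn (1:200) and Ctsk (1:50). Positive cells per bone surface counted, n = 5, one-way ANOVA.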

For data set [4] the following is noted: post-SCI, cited from earlier work.
Setting [5] is: stated consistent with own SCI-PTH group.

As to `CC(=O)OCOC(=O)CN(CC(=O)OCOC(C)=O)c1ccccc1OCCOc1ccccc1N(CC(=O)OCOC(C)=O)CC(=O)OCOC(C)=O` [BAPTA‐AM], the “increase in intracellular SFs and disappearance of VE-cadherin fluorescence during the electro-stimulated phase” value (“increase” for short) in the data set with HUVEC monolayers (inhibitor 20 µM) is given as “blocked”.

For the compound `C[C@@H](N)[C@H]1CC[C@H](C(=O)Nc2ccncc2)CC1` [Y27632], the “increase” value in the data set with HUVEC monolayers (inhibitor 15 µM) was “blocked”.

Consider `N.N.N.N.N.N.N.N.N.N.N.N.N.N.[Cl-].[Cl-].[Cl-].[Cl-].[Cl-].[Cl-].[O-2].[O-2].[Ru+3].[Ru+3].[Ru+4]` [ruthenium red], for which the “increase” value in the data set with HUVEC monolayers (inhibitor 20 µM) is recorded as “blocked”.

As to Human parathyroid hormone (1–34) [PTH], the “histopathological analysis of visceral organs” value in data set [1] (MDS-PTH group after one month of PTH treatment, H&E) was “no structural disruption”. The “appearance or weight of major organs” value in data set [1] (MDS-PTH group compared to SCI-PBS and SCI-PTH groups after one month of PTH treatment, n = 3) is listed as “no significant difference”. In addition, the “bone formation marker PINP” value with OVX OP rat models [2] (MDS-PTH group compared to OVX group) and in the data set with OVX OP rat models [2] (SCI-PTH group compared to OVX group) was “increased notably” each time. Moreover, the “bone resorption marker CTX-I” value in the data set with OVX OP rat models [2] (MDS-PTH group compared to SCI-PTH group) is on record as “significantly lower”. Also, the “bone formation marker PINP, difference between delivery methods” value in the data set on OVX OP rat models [2] (SCI-PTH versus MDS-PTH groups) is “no significant difference”. In addition, in the data set with OVX OP rat models [3] (MDS-PTH group compared to SCI-PTH group, IHC and Trap staining, n = 5), the “Ctsk+ and Trap+ osteoclasts per bone surface” value was “dramatically fewer”. Besides, in the data set with OVX OP rat models [3] (MDS-PTH group compared to SCI-PTH group, OVX rats, 40 µg k^−1g once daily for one month), the “new bone formation (H&E and Masson's staining)” value is given as “significantly promoted”. Also, the “Col+ and OCN+ osteoblasts per bone surface” value is “more” in the data set on OVX OP rat models [3] (MDS-PTH group compared with OVX group, IHC, n = 5) and “more” in the data set with OVX OP rat models [3] (SCI-PTH group compared with OVX group, IHC, n = 5). Besides, in the data set on OVX OP rat models [3] (SCI-PTH versus MDS-PTH groups, IHC, n = 5), the “Col+ and OCN+ osteoblasts per bone surface, difference between delivery methods” value is on record as “no significant difference”. Further, in data set [4], the subcutaneous residue result was “approximately 20%”. For the same compound, in data set [4] (setting [5]), the elimination time is on record as 4 h. The “time to plasma Cmax” value in data set [4] (setting [5]) was 30 min.
